Published values of several laboratories.
Lines come from different studies, so protocols differ.
Target: Glycogen synthase kinase-3 beta (GSK3B, Homo sapiens, UniProt P49841)

Structure (SMILES) | test | setting | endpoint | result
CCN(CC)c1ccc(C2=NNC(=O)CC2C)cc1[N+](=O)[O-] (stereo not shown) | enzyme activity, inhibitor | 10 µM | remaining activity | 93%
CCN(CC)CCNC(=O)c1c(C)[nH]c(/C=C2\C(=O)Nc3ccc(Cl)cc32)c1C | enzyme activity, inhibitor | 0.5 µM | remaining activity | 93.1%
Cc1cc(NS(=O)(=O)c2ccc(N)cc2)nc(C)n1 | enzyme activity, inhibitor, ADP detection | 100 µM | inhibition | 11.7%
C[C@@H](c1cccc(C#N)c1)n1cc(Cl)cc(C(N)=O)c1=N | cell-free assay, competition with immobilised ligand | 1 µM | remaining binding | 88%
Nc1cccc(-c2cc3c(Oc4cccc(O)c4)ncnc3[nH]2)c1 | cell-free assay | 0.5 µM | remaining signal | 48.1%
CN1CCN(c2cnc3c(C4CCN(C(=O)c5ccc(OC(F)(F)F)cc5N)CC4)ncnc3c2)CC1 | cell-free assay, competition with immobilised ligand | 1 µM | remaining binding | 100%
COc1cc2c(cc1OC)-c1c(oc3c4c(ccc3c1=O)OC(C)(C)C=C4)CO2 | enzyme activity, inhibitor, ADP detection | 100 µM | inhibition | 10.4%
Cc1sc(C(=O)NC2COC2)cc1-n1cc(NC(=O)Nc2c(F)cccc2Cl)cn1 | enzyme activity, inhibitor | 10 µM | remaining activity | 94.9%
C[C@H](c1ccc(F)cc1)N(Cc1cccc(C(=O)O)c1)C(=O)c1cnc2ccccc2c1 | cell-free assay, competition with immobilised ligand | 1 µM | remaining binding | 100%
CCCOc1ccc(OC)c(F)c1C(=O)c1ccc(C(=O)N[C@@H]2CNC[C@H]2NC(=O)c2ccc3[nH]ncc3c2)cc1 | enzyme activity, inhibitor | 10 µM | remaining activity | 67%
COc1cccc(CNC(=O)c2nc3scc(COCc4ccc(C(=O)O)cc4)c3c(=O)[nH]2)c1 | cell-free assay, competition with immobilised ligand | 1 µM | remaining binding | 62.6%
O=c1cc(-c2cccc3c2Sc2ccccc2S3)oc(N2CCOCC2)c1 | enzyme activity, inhibitor | 0.5 µM | remaining activity | 98.7%
CC(C)(C)c1nc2c(s1)c1nc(N)ncc1c1ccc(NS(=O)(=O)c3c(F)cccc3F)c(F)c12 | enzyme activity, inhibitor, radiometric | 1 µM | remaining activity | 91%
FC(F)(F)Oc1cccc(-c2cnc3ccc(-c4ccncc4)nn23)c1 | enzyme activity, inhibitor, radiometric | 1 µM | activity vs control | 88%
Oc1cc2c(cc1O)C1c3ccc(O)c(O)c3OCC1(O)C2 (stereo not shown) | enzyme activity, inhibitor, ADP detection | 100 µM | inhibition | 50.5%
CS(=O)(=O)c1cc(C2(NC(=O)c3cncc4c3cnn4-c3ccc(F)cc3)CC2)ccn1 | cell-free assay, competition with immobilised ligand | 1 µM | remaining binding | 85%
Nc1ncnc2occ(-c3ccc(NC(=O)Nc4cc(C(F)(F)F)ccc4F)cc3)c12 | enzyme activity, inhibitor | 20 µM | remaining activity | 57%
FC(F)c1nc2ccccc2n1-c1nc(N2CCOCC2)nc(N2CCOCC2)n1 | enzyme activity, inhibitor | 10 µM | remaining activity | 79%
COc1cc(/C=C/C(=O)CC(=O)/C=C/c2ccc(O)c(OC)c2)ccc1O | enzyme activity, inhibitor | 1 µM | activity vs control | 105%

Structure (SMILES) | test | setting | endpoint | result
Nc1[nH]nc2nc3ccccc3nc12 | enzyme activity, inhibitor | 0.5 µM | remaining activity | 99.7%
CN1CCOC(c2ccccc2)c2ccccc2C1 (stereo not shown) | enzyme activity, inhibitor, ADP detection | 100 µM | inhibition | 12.9%
O=C1NC(=O)c2cc(Nc3ccc(F)cc3)c(Nc3ccc(F)cc3)cc21 | cell-free assay | 0.5 µM | remaining signal | 89.2%
N#C[C@@H]1C[C@@H]2C[C@@H]2N1C(=O)[C@@H](N)C12CC3CC(CC(O)(C3)C1)C2 | enzyme activity, inhibitor, ADP detection | 100 µM | inhibition | 8.2%
CC(C)(O)[C@H]1CC[C@H](Nc2ccc3ncc(-c4cccc(C(F)(F)F)c4)n3n2)CC1 | enzyme activity, inhibitor | 1 µM | remaining activity | 81.6%
C[C@@H]1CN(c2cc(-c3n[nH]c4ccc(OC5(C)CC5)cc34)ncn2)C[C@H](C)O1 | cell-free assay, competition with immobilised ligand | 0.1 µM | remaining binding | 90%
Cc1cc(NC(=O)c2cccc3cc(-c4cccc5[nH]nc(N)c45)ccc23)ccc1F | enzyme activity, inhibitor | 0.1 µM | activity vs control | 85%
COc1ccc(COc2ccc(Cc3cnc(N)nc3N)cc2OC)cc1 | cell-free assay | 0.5 µM | remaining signal | 97.8%
Cc1ccc(NC(=O)c2ccc(C)c(C(F)(F)F)c2)cc1C#Cc1nn(C2CCC(O)CC2)c2ncnc(N)c12 (stereo not shown) | cell-free assay | 10 µM | remaining signal | 26%
O=C(O)c1cn(C2CC2)c2cc(N3CCNCC3)c(F)cc2c1=O | enzyme activity, inhibitor, ADP detection | 100 µM | inhibition | 18.7%
CCC(=O)N[C@@H]1CC[C@H](C(=O)N(C)c2ccc(-c3nc4ccccc4o3)cc2)C1 | cell-free assay, competition with immobilised ligand | 1 µM | remaining binding | 96%
O=c1cccc(C=Cc2ccc3c(c2)OCO3)o1 | enzyme activity, inhibitor, ADP detection | 100 µM | inhibition | 26.1%
O=C1c2ccccc2-c2n[nH]c3cccc1c23 | enzyme activity, inhibitor | 0.5 µM | activity vs control | 86.8%
COc1cc(Nc2cnc(C#N)c(O[C@H](C)CN(C)C)n2)ncc1-c1cnn(C)c1 | enzyme activity, inhibitor, radiometric | 10 µM | remaining activity | 52%
CC(C)c1ccc(NC(=O)c2cccs2)c(-c2nc3ccccc3[nH]c2=O)c1 | enzyme activity, inhibitor | 1 µM | activity vs control | 128%
Cc1cc(-n2nc(Cc3cc(F)cc(C(F)(F)F)c3)nc2C)ccc1C(N)=O | cell-free assay, competition with immobilised ligand | 1 µM | remaining binding | 98%
O=Nc1c(-c2c(O)[nH]c3ccccc23)[nH]c2ccccc12 | cell-free assay | 0.5 µM | remaining signal | 27.3%
Fc1ccc([C@@H]2CCNC[C@H]2COc2ccc3c(c2)OCO3)cc1 | enzyme activity, inhibitor, ADP detection | 100 µM | inhibition | 0.9%
